Published values gathered from unrelated publications.
Each line is one published result; the experiments were not run side by side.
Target: Death-associated protein kinase 2 (DAPK2, Homo sapiens, UniProt Q9UIK4)

SMILES	test	conditions	endpoint	value
CN(C)C(=O)Cn1cc(-c2nc([C@@](C)(c3ccc(-c4cnc(N)nc4)cc3)C3CC3)no2)cn1	cell-free assay, competition with immobilised ligand	1 µM	remaining binding	100%
CCCOc1ccc(OC)c(F)c1C(=O)c1ccc(C(=O)N[C@@H]2CNC[C@H]2NC(=O)c2ccc3[nH]ncc3c2)cc1	enzyme activity, inhibitor	10 µM	remaining activity	84%
O=C1Nc2ccc(Cl)cc2C1=Cc1cc(Cl)c(O)c(Cl)c1	cell-free assay	0.5 µM	remaining signal	135%
Nc1ncnc2occ(-c3ccc(NC(=O)Nc4cc(C(F)(F)F)ccc4F)cc3)c12	cell-free assay, inhibitor	20 µM	remaining signal	25%
CS(=O)(=O)NCC[C@H](NC(=O)c1cncc2c1cnn2-c1ccc(F)cc1)c1ccnc(S(C)(=O)=O)c1	cell-free assay, competition with immobilised ligand	1 µM	remaining binding	100%
O=C1NC(=O)c2cc(Nc3ccc(F)cc3)c(Nc3ccc(F)cc3)cc21	cell-free assay	0.5 µM	remaining signal	96.7%
N[C@H]1CCN(c2nccc(-c3cnn4ncccc34)n2)C1	binding	1 µM	remaining binding	98%
Cc1ccc(NC(=O)c2ccc(C)c(C(F)(F)F)c2)cc1C#Cc1nn(C2CCC(O)CC2)c2ncnc(N)c12 (stereo not shown)	cell-free assay	10 µM	remaining signal	95%
Cc1ccc(Nc2nccc(N(C)c3ccc4c(C)n(C)nc4c3)n2)cc1S(N)(=O)=O	enzyme activity, inhibitor	10 µM	inhibition	-4%
CC(C)(O)[C@H]1CC[C@H](Nc2ccc3ncc(-c4cccc(C(F)(F)F)c4)n3n2)CC1	enzyme activity, inhibitor	1 µM	remaining activity	107%
COc1ccc2c(c1)O[C@@H](c1ccc(OC)c(OC)c1)C[C@H]2NC(=O)C1(c2ccc3c(c2)OC(F)(F)O3)CC1	cell-free assay, competition with immobilised ligand	1 µM	remaining binding	98%
CNC(=O)c1cc(Oc2ccc(NC(=O)Nc3ccc(Cl)c(C(F)(F)F)c3)cc2)ccn1	enzyme activity, inhibitor	10 µM	inhibition	6%
CO[C@@H](C)c1c(Nc2ccc([C@@H](N(C)C(=O)C3CCS(=O)(=O)CC3)C(F)(F)F)cc2)cnc2cc(Cl)nn12	binding, competition with immobilised ligand	1 µM	remaining binding	41%
CC(C)(C)c1nc(-c2cccc(NS(=O)(=O)c3c(F)cccc3F)c2F)c(-c2ccnc(N)n2)s1	enzyme activity, inhibitor, radiometric	1 µM	remaining activity	92%
C[C@@H]1CN(c2cc(-c3nn(C)c4ccc(OC5(C)CC5)cc34)ncn2)C[C@H](C)O1	cell-free assay, competition with immobilised ligand	1 µM	remaining binding	89%
CCCS(=O)(=O)Nc1ccc(F)c(C(=O)c2c[nH]c3ncc(-c4ccc(Cl)cc4)cc23)c1F	enzyme activity, inhibitor	1 µM	inhibition	< 10%
